# dFosB act-1: activators of delta FosB homodimer, primary screen, biochemical, fluorescence polarization, TAMRA-CDK5 oligo, single point. Protein FosB (Mus musculus), P13346. purified delta FosB; percent of positive-control signal above neutral wells. activation, % at 25 µM. 0.99% of 340,000 active. AID 493131, 2011;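 active = mean activation above about 17%, with every replicate also reaching it, limit read from the data, passing the limit was not always enough; inconclusive = only one of the two conditions met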
# Target sequence (P13346 whole entry, looked up): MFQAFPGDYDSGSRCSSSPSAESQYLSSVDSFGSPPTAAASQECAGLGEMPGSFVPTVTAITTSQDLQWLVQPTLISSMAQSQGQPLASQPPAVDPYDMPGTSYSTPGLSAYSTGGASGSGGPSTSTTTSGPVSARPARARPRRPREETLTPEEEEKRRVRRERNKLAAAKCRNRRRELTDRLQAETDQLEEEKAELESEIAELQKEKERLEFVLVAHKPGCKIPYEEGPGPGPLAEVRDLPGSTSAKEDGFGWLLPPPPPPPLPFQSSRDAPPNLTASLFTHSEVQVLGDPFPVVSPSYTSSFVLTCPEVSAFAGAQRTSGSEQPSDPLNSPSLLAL
# Rtt109 Vps75: inhibitors of C. albicans Rtt109/Vps75 HAT, primary screen, biochemical, ThioGlo CoA-SH fluorescence, plate reader; purified Rtt109/Vps75, 4 h; Histone acetyltransferase RTT109 (Candida albicans (strain SC5314 / ATCC MYA-2876)), …; inhibition, % at 34.9 µM; 0.16% of 330,000 active;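 active = inhibition of at least 50% in every replicate; inconclusive = best replicate reaches 50% inhibition but some replicates fall short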
# Env fusion inh: inhibitors of HIV-1 Env-driven cell-cell fusion, primary screen, HeLa-JRFL effector, CEM21 target cells, luciferase; inhibition, % at 12.3 µM; 1.1% of 360,000 active;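 active = mean replicate inhibition score of at least 50 and every replicate individually at or above 50; inconclusive = only one of the two criteria met; inactive = mean below 50 and not all replicates reaching 50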;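 also: 0% = plate neutral controls and 100% = maraviroc near 300 nM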
# miR-122 sensor: miR-122 Renilla sensor signal increase in Huh7, primary screen, miR-122 inhibitor project, cell-based, single point, plate reader. Huh7 miR-122 Renilla luciferase sensor, 48 h; neutral wells = 0, positive control = 100. activation (reporter increase), % at 12.5 µM. 0.3% of 340,000 active. AID 602342, 2012;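 active = mean replicate activation score at least 90 and every replicate individually at or above 90; inconclusive = only one of the two criteria met; inactive = neither criterion met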;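 also: higher luciferase means less miR-122 activity so hits act as miR-122 inhibitors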
# Cneo AK release: Cryptococcus neoformans cell lysis inducers, primary screen, AK release luminescence, single concentration | lysis activity, % at 15 µM | 0.2% of 360,000 active | C. neoformans lysis, adenylate kinase release luminescence, 4 h; normalised: neutral wells 0, clomiphene wells 100;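 active = mean lysis activity across replicates of at least 80%, whatever share of replicates individually reach that level; inactive = mean lysis activity below 80%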
#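 read-out = cell lysis signal | test system = log-phase Cryptococcus neoformans yeast cells | input = cells at 5 × 10^6 per mL | medium = fresh YPD growth medium | signal = luminescent adenylate kinase detection reagent | timing = 4 h at 37 °C static, read 1 h later | dosing = single dose | controls = Clomiphene as positive lysis control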
# GSIS activator: GLuc luminescence reporter in INS-1E cells, primary screen for activators of glucose-dependent secretion of insulin; INS-1E GLuc reporter insulin secretion, 2-3 h; activation, % at 16.6 µM; 0.61% of 370,000 active;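 active = lowest replicate activation of at least 40%, so every replicate reaches that level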;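 also: 0% = median of neutral control wells and 100% = median of IBMX positive control wells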
# dFosB act-2: activators of mouse delta FosB DNA binding, confirmation, biochemical, fluorescence polarization, TAMRA-CDK5 oligo, cherry-picked samples. AID 588690, 2011. shares compounds with dFosB act-1. 2,400 tested, under 10 active. activation, % at 24.9 µM. purified delta FosB; normalised: neutral wells 0, positive control 100;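 active = highest replicate activation at or above 34% and every replicate reaching that threshold; inconclusive = meets only one of the two criteria; inactive = meets neither criterion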;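 also: higher polarization means more probe DNA bound by delta FosB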
# The depositor's hits bear a star; i = inactive; ? = inconclusive; . = not tested or not shown; [ ] = remark or other dose. This is a sample that favours compounds with a hit; in the whole collection about 2.4% have one here.
SMILES,dFosB act-1,Rtt109 Vps75,Env fusion inh,miR-122 sensor,Cneo AK release,GSIS activator,dFosB act-2
COc1ccc(-c2nc(NC(=O)CSc3nnc(C)s3)ns2)cc1,1,-2,.,-40,1,.,.
Cc1ccccc1CNC(=O)C1CCCN(c2nnc(C)c3c(C)n(-c4ccccc4)nc23)C1 (configuration not stated),18*,4,11,16,0,1,-4
Cc1c(C(=O)Nc2cccc([N+](=O)[O-])c2)csc1-c1ccccc1,58*,0,i,-5,-7,.,6
CCCC#Cc1cnc2c(c1)C(=O)N([C@@H](C)CO)C[C@H](C)[C@H](CN(C)C(=O)CN1CCOCC1)O2,.,.,-15[16.7 µM],2[16.7 µM],-2,13,.
CCCn1c(N)c(C(=O)CSc2nc3ncc(Cl)cc3[nH]2)c(=O)n(C)c1=O,28*,15,-4,-3,0,6,5
CC(OC(=O)c1cc2ccccc2cc1O)C(=O)Nc1ccc(S(N)(=O)=O)cc1 (configuration not stated),25*,33,-3,10,0,4,0
Cc1ccc(S(=O)(=O)Nc2cccc3c2O[C@@H](CN(C)C(=O)Nc2ccc(F)cc2)[C@H](C)CN([C@H](C)CO)C3=O)cc1,.,.,30[16.7 µM],22[16.7 µM],-6,-14,.
Cc1ccc(-c2nn(CC(=O)NC(C)c3ccccc3)c(=O)c3ccccc23)cc1 (configuration not stated),28*,.,-145,8,-11,.,-22
CCOc1ccc(NC(=O)CCC(=O)NNC(=O)Nc2cccc(Cl)c2)cc1,34*,?,9,.,.,5,1
CCC1CCc2sc(C(=O)NC3CCN(Cc4ccccc4)CC3)cc2C1 (configuration not stated),29*,2,28,-2,-2,-19,1
CNC[C@H]1Oc2ccc(NC(=O)Nc3cccc4ccccc34)cc2CC(=O)N([C@H](C)CO)C[C@@H]1C,.,.,-4[16.7 µM],-9[16.7 µM],1,-3,.
O=C(Nc1ccc(F)cc1)N1CC(=O)N2[C@H](CO)[C@H](c3ccc(C#Cc4ccccc4)cc3)[C@@H]2C1,.,.,.,.,.,-36,.
CC(OC(=O)c1cc(-c2cccnc2)nc2ccccc12)C(=O)Nc1ccc2ccccc2c1 (configuration not stated),44*,1,-19,.,.,2,7
CC1CCC(C(=O)NC(C(=O)NCCc2ccc(S(N)(=O)=O)cc2)C(C)C)CC1 (configuration not stated),21*,13,8,-2,0,-8,5
CSc1ccc(-c2sc(Nc3ccccc3)n[n+]2-c2ccc(F)cc2)cc1,23*,-1,.,14,3,.,6
CNc1nc2c(c(=O)n(C)c(=O)n2C)n1CCCc1ccccc1,-3,-7,8,-7,4,-5,.
COc1ccc(-c2nnn(CC(=O)Nc3sc4c(c3C#N)CCCC4)n2)cc1,26*,13,14,1,-4,18,1
O=C(CNC(=O)c1ccc(N2C(=O)c3ccccc3C2=O)cc1)OCC(=O)c1ccc(Cl)cc1,113*,-5,3,.,-1,-3,5
COc1ccc(S(=O)(=O)N(C)C[C@H]2Oc3c(NC(=O)Nc4ccc(C(F)(F)F)cc4)cccc3C(=O)N([C@H](C)CO)C[C@@H]2C)cc1,66*,4,.,6,1,-16,0
CCCCc1nnc(NC(=O)CCS(=O)(=O)c2ccc(Cl)cc2)s1,24*,7,.,1,4,4,2
CCC(=O)N1CCC2(CC1)CN(CC1CCCCC1)[C@@H](CO)c1c2c2ccc(OC)cc2n1C,.,.,.,.,.,-18,.
COc1ccc(OC)c(C(=O)NC(CC(N)=O)c2ccc(NCCOc3ccccc3)c([N+](=O)[O-])c2)c1 (configuration not stated),-4,4,4,3,-1,3,.
C[C@@H]1CN([C@@H](C)CO)C(=O)c2cccc(NS(=O)(=O)c3ccc(Cl)cc3)c2O[C@H]1CN(C)CC1CC1,.,.,-25[16.7 µM],-3[16.7 µM],6,-7,.
Cc1ccc(-n2c(-c3ccc(Br)cc3)c[n+]3c2CCc2ccc4cccnc4c2-3)cc1,26*,15,-64,-7,-2,-11,?
C[C@H]1CN([C@@H](C)CO)C(=O)c2cc(-c3cccc(C#N)c3)cnc2O[C@@H]1CN(C)C(=O)C1CCCCC1,.,.,.,.,.,-15,.
SMILES,dFosB act-1,Rtt109 Vps75,Env fusion inh,miR-122 sensor,Cneo AK release,GSIS activator,dFosB act-2
C[C@H]1CN([C@@H](C)CO)C(=O)c2cc(NS(=O)(=O)c3ccccc3)ccc2O[C@@H]1CN(C)S(=O)(=O)c1ccccc1,.,.,7[16.7 µM],15[16.7 µM],2,-19,.
CN1CCN(C(=O)C[C@@H]2CC[C@H]3[C@@H](COC[C@H](O)CN3C(=O)C3CC3)O2)CC1,.,.,.,-1[16.7 µM],12,6,.
C[C@H]1CN([C@@H](C)CO)C(=O)c2cc(-c3ccc(C#N)cc3)cnc2O[C@@H]1CN(C)C(=O)CC1CC1,.,.,-8[16.7 µM],6[16.7 µM],-2,28,.
CCCC#Cc1cnc2c(c1)C(=O)N([C@@H](C)CO)C[C@H](C)[C@H](CN(C)C(=O)Nc1ccc(OC)cc1)O2,.,.,-15[16.7 µM],8[16.7 µM],-1,-7,.
Nc1nc(N)c2c(ccc3nccc32)[nH]1,36*,-2,-8,.,0,-2,-7
Cc1ccc(S(=O)(=O)Nc2ccc3c(c2)C(=O)N([C@@H](C)CO)C[C@@H](C)[C@H](CN(C)Cc2ccncc2)OCCCC[C@@H](C)O3)cc1,.,.,-17[16.7 µM],-7[16.7 µM],0,-9,.
Cn1cnnc1Sc1cc(N2CCN(S(=O)(=O)c3ccc4ccccc4c3)CC2)ccc1[N+](=O)[O-],19*,8,.,-13,0,-32,-1
COc1ccccc1NC(=O)N[C@@H]1C=C[C@H](CC(=O)N[C@@H](C)c2ccccc2)O[C@@H]1CO,.,.,.,.,.,21,.
COc1ccc(Nc2oc(COc3ccc(Cl)cc3)nc2C#N)cc1,22*,3,84*,-3,6,.,1
COc1ccc(NC(=O)N(C)C[C@H]2Oc3ccc(NC(=O)C4CCCCC4)cc3CC(=O)N([C@@H](C)CO)C[C@H]2C)cc1,.,.,-4[16.7 µM],-1[16.7 µM],0,-9,.
O=[N+]([O-])c1cc2c(cc1/C=N/Nc1nc(Nc3ccccc3)nc(N3CCCCC3)n1)OCO2,38*,-3,-96,0,-1,.,0
Cc1cccc(-n2ncc3c(Nc4ccc(F)cc4)ncnc32)c1,-4,-19,-16,0,1,.,.

# High-throughput results from PubChem.
